# EBI2 antag – antagonists of human EBI2 receptor; P32249; EBI2 beta-arrestin recruitment, luminescence, 7a,25-OHC stimulated; inhibition, % at 5 µM; 360,000 compounds, 0.81% hits; AID 651636; in the data active = inhibition above about 38%;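 note: enzyme fragment complementation signal reports receptor beta-arrestin coupling in cells; 0% = agonist plus DMSO wells and 100% = wells without agonist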
# Target sequence (P32249 whole entry, looked up, the tested form may be a part): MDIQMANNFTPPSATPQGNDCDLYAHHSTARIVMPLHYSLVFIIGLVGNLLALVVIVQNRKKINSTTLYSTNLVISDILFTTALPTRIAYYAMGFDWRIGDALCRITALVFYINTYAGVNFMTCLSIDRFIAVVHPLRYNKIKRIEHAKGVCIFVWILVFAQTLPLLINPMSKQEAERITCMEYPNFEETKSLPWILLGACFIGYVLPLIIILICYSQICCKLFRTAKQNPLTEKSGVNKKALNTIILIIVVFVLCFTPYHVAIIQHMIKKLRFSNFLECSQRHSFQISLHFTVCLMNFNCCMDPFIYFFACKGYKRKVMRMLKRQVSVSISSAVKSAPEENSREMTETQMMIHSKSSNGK
# APJ agonist – APJ receptor agonism | 330,000 compounds, 0.11% hits | CHO-K1 APJ PathHunter beta-arrestin, luminescence; 0% DMSO wells, 100% apelin | P35414 | activation, % at 20 µM;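 active = activation more than six SD over the plate average, tested at 20 µM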;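 note: 0% = DMSO alone and 100% = apelin-13 at 10 nM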
#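 Assay system – PathHunter CHO-K1 APJ (AGTRL-1) beta-arrestin reporter cells · Compound – one dose, 20 µM compound, 1% DMSO · Timing – compound 90 min 25 °C, reagent 1 h · Measured by – luminescence from split beta-galactosidase complementation, Galacton Star/Emerald II substrate · Measure – beta-arrestin recruitment to APJ as agonist activity, luminescent signal · Benchmarks – DMSO vs Apelin-13 10 nM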
# CCR6 antag – antagonists of human CCR6 receptor. CHO-K1 CCR6 PathHunter beta-arrestin, luminescence, CCL20-stimulated. inhibition, % at 20 µM. 340,000 compounds, 0.49% hits;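 active = compounds whose inhibition of the agonist-driven luminescence signal at 20 µM reaches about 50%, limit read from the data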;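 note: cells stimulated with CCL20 at 14 nM final; plate controls were DMSO with CCL20 for no effect and DMSO without agonist for full effect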
# CXCR6 block – inhibitors of human CXCR6 receptor. inhibition, % at 20 µM. O00574. 360,000 compounds, 0.36% hits. CHO-K1 PathHunter CXCR6 beta-arrestin, luminescence. AID 602244; in the data active = inhibition above about 34%, passing the limit was not always enough;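 note: antagonist mode with CXCL16 agonist at 10 nM final; 0% = 10 nM CXCL16 with DMSO and 100% = unstimulated wells without agonist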
# APJ antagonist – APJ receptor antagonism. P35414. CHO-K1 APJ beta-arrestin complementation, luminescence. inhibition, % at 20 µM. 330,000 compounds, 0.32% hits. AID 2521;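 active = inhibition above about 40% at 20 µM, limit read from the data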;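 note: cells challenged with 10 nM apelin-13 agonist together with compound; plate controls were apelin-13 plus DMSO wells for no effect and DMSO wells lacking apelin-13 for full effect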
# EBI2 conf – EBI2 (human) antagonism, single concentration confirmation | AID 651997 | shares compounds with EBI2 antag | 2,400 compounds, 29% hits | inhibition, % at 5 µM | EBI2 beta-arrestin luminescence, 7a,25-OHC antagonism;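 active = inhibition of at least 50%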
# EBI2 agonist – counter-screen for EBI2 antagonists: EBI2 agonist activity | EBI2-expressing cells, agonist mode, luminescence, 60 min; 0% vehicle, 100% 7α,25-dihydroxycholesterol control | activation, % at 5 µM | shares compounds with EBI2 antag | 2,400 tested, under 10 active;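 active = activation of at least 50%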
# bGal cs – counter-screen for EBI2 antagonists: E. coli beta-galactosidase inhibition. AID 652176. shares compounds with EBI2 antag. 2,400 compounds, 1% hits. purified beta-galactosidase, luminescent Galacton Star, 15 min. inhibition, % at 5 µM;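 active = replicate-average signal at least 3 plate SD below neutral wells, shown as high inhibition, flagging enzyme-inhibiting false positives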;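 note: 0% = DMSO wells with enzyme and 100% = wells lacking enzyme; higher means stronger loss of beta-gal luminescence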
# Numbers without * were called inactive; x = not tested or not shown; ! = not confirmed by another sample. In the library only some 1.5% were active in any assay of this set; here they are far more common.
SMILES,EBI2 antag,APJ agonist,CCR6 antag,CXCR6 block,APJ antagonist,EBI2 conf,EBI2 agonist,bGal cs
Cc1ccc(C(=O)N2CCN(Cc3nc4sc5c(c4c(=O)[nH]3)CCCC5)CC2)cc1,44*,-1,-7,0,4,12,-1,-13
CCCCCCCCn1ccc(=N)cc1,-2,7,-10,1,36,x,x,x
CCCCn1nnnc1C(c1ccccc1OC(F)(F)F)N1CCN(C/C=C/c2ccccc2)CC1 (stereo not drawn),68*,x,x,19,x,58*,0,8
COc1cc(OC)cc(C(=O)N2CCN(C(=O)c3ccc(-c4ccccc4)cc3)CC2)c1,89*,-1,-6,1,-12,67*,-1,-1
O=C(CSc1n[nH]c(=O)[nH]c1=O)Nc1ccc(C(=O)O)cc1,49*,-3,12,-3,12,15,0,-10
COc1ccc(NC(=S)Nc2ccccc2)cc1,39*!,-2,7,3,12,9,3,7
COc1ccc(CNC(=O)C2CCN(S(=O)(=O)c3cccc(C(F)(F)F)c3)CC2)cc1,54*,1,10,-6,5,38,0,-16
O=Cc1c(NCCc2ccc(F)cc2)c2ccccc2[nH]c1=O,45*,0,11,4,16,4,-1,-9
Cc1ccc(N=Nc2ccc(O)c3ncccc23)cc1,8,x,8,4,x,x,x,x
O=[N+]([O-])c1ccc(-c2cnc(SC(c3ccccc3)c3ccccc3)[nH]2)cc1,49*,-2,27,22,-2,38,0,6
Cc1cccc(OCC(=O)Nc2ccccc2N2CCN(C(=O)C(C)C)CC2)c1C,17,5,25,-2,1,x,x,x
CCOc1ccccc1N(CC(=O)N1CCCCCC1)S(C)(=O)=O,-14,-7,11,2,0,x,x,x
Cc1ccc(/C=N/NC(=S)NC2CCS(=O)(=O)C2)cc1 (stereo not drawn),44*,4,1,-8,17,44,1,7
COc1cc2sc3cc(NCC[C@@H]4CCCN4C)ccc3c(=O)c2cc1OC,-7,-1,7,-8,-1,x,x,x
COc1cccc(OCC(O)CN2CCC(CN3C(=O)c4cccc5cccc(c45)C3=O)CC2)c1 (stereo not drawn),27,0,14,-12,-22,x,x,x
c1ccc(OCCNc2nc(NCC3CC3)nc3cc(-c4ccccc4)sc23)cc1,68*,x,x,20,x,62*,-1,-10
COc1ccc(-c2c(C)nn(Cc3ccccc3)c2N)cc1,0,-5,0,4,3,x,x,x
Cc1ccc(/C=N\NC(=O)Cc2cccn2C)o1,5,-3,5,-4,0,x,x,x
COc1cc(C2Nc3cc(C)c(C)cc3NC3=C2C(=O)CC(C)(C)C3)ccc1OC(C)=O (stereo not drawn),1,-1,3,2,-21,x,x,x
Fc1ccccc1CN1CCCCCCC1,0,-4,-8,-4,-16,x,x,x
Cc1cc(C)cc(N2CC(C)Cn3c2nc2c3c(=O)[nH]c(=O)n2C)c1 (stereo not drawn),-1,-4,-1,3,23,x,x,x
CC(=C/c1ccco1)/C=N/NC(=O)CSc1nnc(SCc2ccc(C)cc2)s1,59*,0,-15,8,-33,20,-1,-9
O=C(CSc1ccccc1)N1CCN(S(=O)(=O)c2ccccc2F)CC1,24,0,15,-4,16,x,x,x
COc1cc(C=O)ccc1OC(=O)c1ccc(C(C)C)cc1,6,-4,-4,-8,17,x,x,x
CCOC(=O)CN(C(=O)Cn1nnc(-c2ccc(OC)cc2)n1)C(C(=O)NC1CCCC1)c1ccc(F)cc1 (stereo not drawn),75*,-4,1,-6,16,44,1,5
SMILES,EBI2 antag,APJ agonist,CCR6 antag,CXCR6 block,APJ antagonist,EBI2 conf,EBI2 agonist,bGal cs
COc1ccc(/C=C/CN2CCC(C(=O)NC(c3ccc(F)cc3)c3ccc4ccccc4n3)CC2)cc1 (stereo not drawn),60*,x,x,10,x,26,-1,-6
COc1ccc(C(=O)Nc2ccc(O)c3c(=O)cc(-c4cccc(Cl)c4)oc23)cc1,44*,-6,23,6,24,21,0,6
CC(=O)N1CCOc2ccc(S(=O)(=O)N3CCC(C(=O)NCc4ccc(F)cc4)CC3)cc21,69*,3,-12,-2,22,56*,2,-13
CN1CCN(C(=O)/C=C\c2ccc(Cl)cc2)CC1,88*,-3,-7,4,-4,66*,2,4
COc1ccccc1NC(=O)C1=C(C)Nc2nnnn2C1c1ccccc1OC (stereo not drawn),1,-1,-4,-1,9,x,x,x
CCOC(=O)C1CCN(CC(O)COc2ccc(C(=O)CC)cc2)CC1 (stereo not drawn),-5,-4,8,-4,26,x,x,x
O=C(c1ccccc1)N1CCN(c2ncnc3c2cnn3-c2ccccc2)CC1,-5,7,3,-6,12,x,x,x
C=CCNc1nnnc2c1sc1nc(N3CCOCC3)c3c(c12)CCCC3,52*,-4,8,-5,5,19,0,2
C=C(C)C1Cc2c(C)nn(-c3cccc4ccccc34)c2C1 (stereo not drawn),32*,-2,10,-3,17,41,-1,8
CC(NC(=O)COC(=O)c1ccc(Br)o1)c1ccccc1 (stereo not drawn),-10,8,15,0,19,x,x,x
CCOc1ccc(NC(=O)Nc2cc(-c3ccccc3)sc2C(=O)OC)cc1,46*,-1,6,-4,-48,21,-1,-17
C[C@@H]1[C@H](c2ccccc2)Oc2ccc(Cl)cc2S(=O)(=O)N1CC1CCCN1C(=O)OC(C)(C)C (stereo partly drawn),27,x,6,1,x,x,x,x
COc1cc(C(=O)NCc2nnc(SCC(=O)Nc3nc4ccccc4s3)o2)cc(OC)c1OC,-4,2,-17,-3,-11,x,x,x
O=C(Nc1ccc(Oc2ccccc2)nc1)C1CCCCN1Cc1cccc(OCCO)c1 (stereo not drawn),63*,-1,15,-11,-49,58*,1,1
CCOC(=O)[C@H](C)N1[C@H](C)[C@H](c2ccccc2)Oc2ccc(Cl)cc2S1(=O)=O,46*,x,30,2,x,22,-1,-14
CC(C)C[C@@H](CN1CCC[C@@H]1CN1C(=S)NC[C@@H]1Cc1ccc(O)cc1)N1C[C@H](Cc2ccc(O)cc2)N(CC2CCCCCC2)C1=S,85*,x,x,-6,x,47,0,-15

# Screens: PubChem, Sanford-Burnham Center for Chemical Genomics
